Measurements reported in ChEMBL document CHEMBL1122917, “Vinblastin-23-oyl amino acid derivatives: chemistry, physicochemical data, toxicity, and antitumor activities against P388 and L1210 leukemias” (J Med Chem, 1985).

How the values were obtained:
Mus musculus [1] = experiment: Percent increase in life span of DBA2 mice after inoculation with L1210 leukemia intravenously at a dose of 8 mg/kg per day; format: functional; conditions: route intravenous
Procedure, shortened: (§1)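 Female DBA2 mice inoculated iv on day 0 with 10^4 L1210 cells; drugs given iv as sulfate salts in physiological saline, mostly once on day 1. %ILS from all deaths and survivors as (T/C × 100) − 100; survivors scored on days 30 and 60.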

Mus musculus [2] = experiment: Percent increase in life span of DBA2 mice after inoculation with L1210 leukemia intravenously at a dose of 9 mg/kg per day; format: functional; conditions: route intravenous; procedure, shortened: as §1
Mus musculus [3] = experiment: Number of survivors on 60th day at dose 8 mg/kg/day in 10 mice implanted with P388 leukemia cell line; 0/10; format: functional
Procedure, shortened: (§2)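 Female DBA2 mice inoculated iv on day 0 with 10^4 P388 cells; single iv treatment on day 1 with drug as sulfate salt in physiological saline. Survival followed; %ILS from all deaths and survivors as (T/C × 100) − 100, maximal MST 30 days; survivors counted on days 30 and 60. Most experiments confirmed three times.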

Mus musculus [4] = experiment: Number of survivors on 60th day at dose 8 mg/kg/day in 7 mice implanted with P388 leukemia cell line for 1,8.15 scheduled days from Exp-1; 0/9; format: functional
Mus musculus [5] = experiment: Number of survivors on 60th day at dose 9 mg/kg/day in 10 mice implanted with P388 leukemia cell line; 0/10; format: functional; procedure, shortened: as §2
Mus musculus [6] = experiment: Number of survivors on 60th day at dose 7 mg/kg/day in 10 mice implanted with P388 leukemia cell line; 0/10; format: functional; procedure, shortened: as §2
Mus musculus [7] = experiment: Number of survivors of DBA2 mice on 60th day after inoculation with L1210 leukemia cell line intravenously at a dose of 6 mg/kg/day; 0/10; format: functional; conditions: route intravenous
Mus musculus [8] = experiment: Number of survivors of DBA2 mice on 60th day after inoculation with L1210 leukemia cell line intravenously at a dose of 8 mg/kg/day; 0/10; format: functional; conditions: route intravenous
Mus musculus [9] = experiment: Number of survivors of DBA2 mice on 60th day after inoculation with L1210 leukemia cell line intravenously at a dose of 9 mg/kg/day; 0/10; format: functional; conditions: route intravenous
Procedure, shortened: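 Female DBA₂ mice received 10⁴ L1210 cells iv on day 0. Compounds were given iv as sulfate salts in physiological saline, as a single dose on day 1 (mg/kg per day). Groups were 10 mice. Survivors were counted on day 60. Cells were maintained by ip passage in DBA₂ mice.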

Mus musculus [10] = experiment: Number of survivors of DBA2 mice on 60th day after inoculation with L1210 leukemia cell line intraperitoneally at a dose of 6 mg/kg/day; 0/10; format: functional; conditions: route intraperitoneal
Mus musculus [11] = experiment: Number of survivors on 60th day at dose 3 mg/kg/day in 10 mice implanted with P388 leukemia cell line; 0/10; format: functional
Mus musculus [12] = experiment: Percent increase in life span at dose 4 mg/kg/day in 10 mice implanted with P388 leukemia cell line for 1st scheduled day; format: functional
Procedure, shortened: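 Female DBA2 mice inoculated iv on day 0 with 10^5 P388 cells; iv dosing of sulfate salts in physiological saline on day 1 only or on days 1, 8 and 15. %ILS from all deaths and survivors as (T/C × 100) − 100, maximal MST 60 days; survivors scored on day 60.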

Mus musculus [13] = experiment: Number of survivors of DBA2 mice on 30th day after inoculation with L1210 leukemia cell line intravenously at a dose of 3 mg/kg/day; 0/10; format: functional; conditions: route intravenous
Mus musculus [14] = experiment: Number of survivors on 60th day at dose 7 mg/kg/day in 9 mice implanted with P388 leukemia cell line;0/9; format: functional
[15] = Acute iv toxicity against NMRI strain of 100 mice after 7 doses of injection; format: organism-based; conditions: mouse, in vivo
Procedure, shortened: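 Acute toxicity in Swiss, CD1 or NMRI mice. Drugs given iv as sulfate salts. LD50 taken at day 14 from several dose levels, with 40–[…] mice per drug and strain.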

Mus musculus [16] = experiment: Percent increase in life span of BDF1 mice after inoculation with P388 leukemia intraperitoneally at a dose of 3 mg/kg per day; conditions: P388, ip
Mus musculus [17] = experiment: Percent increase in life span of BDF1 mice after inoculation with P388 leukemia cells intraperitoneally at a dose of 0.33 mg/kg per day for 1-9 scheduled days; conditions: P388, ip
Mus musculus [18] = experiment: Percent increase in life span at dose 56 mg/kg/day in 10 mice implanted with P388 leukemia cell line; format: functional
Mus musculus [19] = experiment: Number of survivors on 60th day at dose 60 mg/kg/day in 10 mice implanted with P388 leukemia cell line for 1st scheduled day; 0/9; format: functional
Mus musculus [20] = experiment: Number of survivors of DBA2 mice on 30th day after inoculation with L1210 leukemia cell line intravenously at a dose of 58 mg/kg/day; 0/10; format: functional; conditions: route intravenous
Mus musculus [21] = experiment: Number of survivors of DBA2 mice on 30th day after inoculation with L1210 leukemia cell line intravenously at a dose of 70 mg/kg/day; 0/10; format: functional; conditions: route intravenous
Mus musculus [22] = experiment: Number of survivors on 60th day at dose 40 mg/kg/day in 10 mice implanted with P388 leukemia cell line; 4/10; format: functional
Mus musculus [23] = experiment: Number of survivors on 60th day at dose 65 mg/kg/day in 10 mice implanted with P388 leukemia cell line; 7/9; format: functional
Mus musculus [24] = experiment: Number of survivors on 30th day at dose 55 mg/kg/day in 10 mice implanted with P388 leukemia cell line for 1st scheduled day; 1/10; format: functional
Mus musculus [25] = experiment: Number of survivors on 30th day at dose 55 mg/kg/day in 10 mice implanted with P388 leukemia cell line for1,5,9 scheduled days; 2/10; format: functional
Mus musculus [26] = experiment: Number of survivors of DBA2 mice on 60th day after inoculation with L1210 leukemia cell line intravenously at a dose of 70 mg/kg/day; 0/10; format: functional; conditions: route intravenous
[27] = Acute iv toxicity against Swiss strain of 100 mice after 8 doses of injection; format: organism-based; conditions: mouse, in vivo
Mus musculus [28] = experiment: Percent increase in life span at dose 2.5 mg/kg/day in 10 mice implanted with P388 leukemia cell line; format: functional
Mus musculus [29] = experiment: Percent increase in life span of DBA2 mice after inoculation with L1210 leukemia intravenously at a dose of 2.5 mg/kg per day; format: functional; conditions: route intravenous; procedure, shortened: as §1
Mus musculus [30] = experiment: Number of survivors of DBA2 mice on 60th day after inoculation with L1210 leukemia cell line intravenously at a dose of 2.5 mg/kg/day; 0/10; format: functional; conditions: route intravenous
Mus musculus [31] = experiment: Number of survivors on 30th day at dose 8 mg/kg/day in 10 mice implanted with P388 leukemia cell line; 0/10; format: functional
Mus musculus [32] = experiment: Number of survivors on 30th day at dose 1.5 mg/kg/day in 10 mice implanted with P388 leukemia cell line; 0/10; format: functional
Mus musculus [33] = experiment: Number of survivors of DBA2 mice on 60th day after inoculation with L1210 leukemia cell line intravenously at a dose of 5.5 mg/kg/day; 0/10; format: functional; conditions: route intravenous
Mus musculus [34] = experiment: Percent increase in life span of BDF1 mice after inoculation with P388 leukemia cells intraperitoneally at a dose of 0.22 mg/kg per day for 1-9 scheduled days; conditions: P388, ip

Structure (SMILES)	ILS at 8 mg/kg/day (Mus musculus [1]) [%]	ILS at 9 mg/kg/day (Mus musculus [2]) [%]	Survivors (Mus musculus [3])	Survivors (Mus musculus [5])	Survivors (Mus musculus [6])	Survivors (Mus musculus [7])	Survivors (Mus musculus [8])	Survivors (Mus musculus [9])	Survivors (Mus musculus [10])	Survivors (Mus musculus [11])	ILS at 4 mg/kg/day (Mus musculus [12]) [%]	Survivors (Mus musculus [13])	LD50 [15] [mg/kg]	ILS at 3 mg/kg/day (Mus musculus [16]) [%]	ILS at 2.5 mg/kg/day (Mus musculus [29]) [%]	Survivors (Mus musculus [30])	further results
CCOC(=O)[C@@H](NC(=O)[C@@]1(O)[C@H](O)[C@]2(CC)C=CCN3CC[C@@]4(c5cc([C@@]6(C(=O)OC)C[C@H]7C[N@](CCc8c6[nH]c6ccccc86)C[C@](O)(CC)C7)c(OC)cc5N(C)[C@@]14C)[C@@H]32)[C@@H](C)CC	49	64	0	0	0	0	0	0									Survivors (Mus musculus [4]): 0
CC[C@]1(O)C[C@@H]2CN(CCc3c([nH]c4ccccc34)[C@@](C(=O)OC)(c3cc4c(cc3OC)N(C)[C@H]3[C@@](O)(C(=O)OC)[C@H](OC(C)=O)[C@]5(CC)C=CCN6CC[C@]43[C@@H]65)C2)C1 [VINBLASTINE]	57.6	-21.6		0		0	0	0	0	0	52	0	27.4	63			Survivors (Mus musculus [14]): 0; ILS at 0.33 mg/kg/day (Mus musculus [17]): 74%
CCOC(=O)[C@H](Cc1c[nH]c2ccccc12)NC(=O)[C@@]1(O)[C@H](O)[C@]2(CC)C=CCN3CC[C@@]4(c5cc([C@@]6(C(=O)OC)C[C@H]7C[N@](CCc8c6[nH]c6ccccc86)C[C@](O)(CC)C7)c(OC)cc5N(C)[C@@]14C)[C@@H]32													269				ILS at 56 mg/kg/day (Mus musculus [18]): 113%; Survivors (Mus musculus [19]): 0; Survivors (Mus musculus [20]): 0; Survivors (Mus musculus [21]): 0; Survivors (Mus musculus [22]): 4; Survivors (Mus musculus [23]): 7; Survivors (Mus musculus [24]): 1; Survivors (Mus musculus [25]): 2; Survivors (Mus musculus [26]): 0
CC[C@]1(O)C[C@@H]2CN(CCc3c([nH]c4ccccc34)[C@@](C(=O)OC)(c3cc4c(cc3OC)N(C)[C@H]3[C@@](O)(C(N)=O)[C@H](O)[C@]5(CC)C=CCN6CC[C@]43[C@@H]65)C2)C1 [VINDESINE]			0		0				0	0	43			89	13.3	0	LD50 [27]: 13.8 mg/kg; ILS at 2.5 mg/kg/day (Mus musculus [28]): 19%; Survivors (Mus musculus [31]): 0
CC[C@]1(O)C[C@H]2CN(CCc3c([nH]c4ccccc34)[C@@](C(=O)OC)(c3cc4c(cc3OC)N(C=O)[C@H]3[C@@](O)(C(=O)OC)[C@H](OC(C)=O)[C@]5(CC)C=CCN6CC[C@]43[C@@H]65)C2)C1 [VINCRISTINE]												0			30	0	Survivors (Mus musculus [32]): 0; Survivors (Mus musculus [33]): 0; ILS at 0.22 mg/kg/day (Mus musculus [34]): 146%
